Test results published in the RNAGym collection of RNA variant scans (doi:10.1126/science.aae0568).
Variants at the floor of the assay were thinned out.

B1: tRNA (parent)
chain: GUUCCGUUGGCGUAAUGGUAACGCGUCUCCCUCCUAAGGAGAAGACUGCGGGUUCGAGUCCCGUACGGAACG

Variants of: B1
Assay: yeast fitness relative to wild type (ratio to wild type); higher = fitter; tRNA-Arg(CCU), competitive growth, 37 C, YPD
Outline: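 The tRNA-Arg(CCU) gene variants were made by chemical synthesis with a 3% per-site mutation rate at 69 sites and inserted at the native genomic locus of Saccharomyces cerevisiae. After pooling, the strains were competed in YPD at 37°C for 24 hours in six parallel replicates. Gene amplicons from the start population and each end population were read by 100-nucleotide paired-end sequencing, and Darwinian fitness relative to wild type was taken from genotype frequency changes. Genotypes needed ≥ 100 starting reads, and estimates < 0.5 were set to 0.5.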

Compared with C11U C33A C34G, C11U A21U A69G is higher in yeast fitness: 0.526 for the first, 0.712 for the second.

C11U A20U C29G U47G G63A A70U and C11U C29A U35C cannot be ordered by yeast fitness: at most 0.5 for the first, at most 0.5 for the second.

C11U C33G C60A and C11U A37G C49U A69C cannot be ordered by yeast fitness: at most 0.5 for the first, at most 0.5 for the second.

Compared with C11U C24G C33A A40C A65U, C11U A43C G48C U64C is lower in yeast fitness: 0.641 for the first, at most 0.5 for the second.

Going from C11U C24G C33A A40C G50C to C11U A42G C49A A57C, the yeast fitness rises from at most 0.5 to 0.51.

First: C11U C34U
Second: C11U C49G C55G C61G
The yeast fitness of the first is higher: 0.714 for the first, at most 0.5 for the second.

Compared with C11U A42U A43G C61A, C11U C30U C34G is higher in yeast fitness: at most 0.5 for the first, 0.576 for the second.

C11U C27G C62U A65U and C11U A57G C61A cannot be ordered by yeast fitness: at most 0.5 for the first, at most 0.5 for the second.

Going from C11U A57G C61U to C11U A40G C46A, the yeast fitness rises from at most 0.5 to 0.792.

C11U C29A U54A A70C and C11U A45U C49G A65U cannot be ordered by yeast fitness: at most 0.5 for the first, at most 0.5 for the second.

First: C11U A21C A37U A42G A69C A70G
Second: C11U A42U C66A
The yeast fitness of the first is lower: at most 0.5 for the first, 0.51 for the second.

Compared with C11U A43C G44A, C11U C27U U35C is lower in yeast fitness: 0.741 for the first, 0.635 for the second.

First: C11U A20U C24U C29A U32C A70G
Second: C11U C22A C29G C33U
The yeast fitness of the first is lower: at most 0.5 for the first, 0.519 for the second.

First: C11U C29G A37C A42U A57G C61U G67A
Second: C11U A21U C30G A42G
The yeast fitness of the first is lower: at most 0.5 for the first, 0.755 for the second.

Going from C11U C30U C46A to C11U C29A A57G, the yeast fitness falls from 0.821 to at most 0.5.

C11U A20U G39C U54G and C11U A20G A37G U54A U59G cannot be ordered by yeast fitness: at most 0.5 for the first, at most 0.5 for the second.

First: C11U A21C
Second: C11U A43G
The yeast fitness of the first is lower: 0.714 for the first, 0.945 for the second.

Compared with C11U C46A, C11U C46U is lower in yeast fitness: 1.03 for the first, 1 for the second.

C11U A21U G41A A57C and C11U C31U G51C cannot be ordered by yeast fitness: at most 0.5 for the first, at most 0.5 for the second.

Compared with C11U A21G C55U, C11U C31G C46A U54C C61G is lower in yeast fitness: 0.593 for the first, at most 0.5 for the second.

Going from C11U C22G G52C G56U to C11U C31U G41U C49U, the yeast fitness rises from at most 0.5 to 0.522.

C11U C24U C34G U64A and C11U C31U A42G C62U A69C cannot be ordered by yeast fitness: at most 0.5 for the first, at most 0.5 for the second.

First: C11U A21C A70G
Second: C11U A45U A70C
The yeast fitness of the first is lower: at most 0.5 for the first, 1.06 for the second.

Compared with C11U A21U C46A, C11U C49U A65C is higher in yeast fitness: 0.685 for the first, 0.727 for the second.

C11U A40U C66G and C11U A43G A57C cannot be ordered by yeast fitness: at most 0.5 for the first, at most 0.5 for the second.

First: C11U A40U C46U G63C
Second: C11U A65U
The yeast fitness of the first is lower: at most 0.5 for the first, 0.923 for the second.

First: C11U A65G
Second: C11U A65C
The yeast fitness of the first is higher: 0.935 for the first, 0.933 for the second.

Going from C11U A36G A43C to C11U C22U G58A C66U, the yeast fitness falls from 0.546 to 0.532.

First: C11U C24G C61A
Second: C11U C29U C66U
The yeast fitness of the first is lower: 0.569 for the first, 0.603 for the second.

Going from C11U A70C to C11U A70U, the yeast fitness falls from 0.898 to 0.88.

Compared with C11U A57C, C11U A57G is higher in yeast fitness: 0.622 for the first, 0.816 for the second.

C11U A21C A42G A69C and C11U C22A C29G C33U G56C cannot be ordered by yeast fitness: at most 0.5 for the first, at most 0.5 for the second.

Going from C11U C31U C66U to C11U A40C, the yeast fitness rises from 0.742 to 0.755.

Compared with C11U A40U, C11U A37C C49U is lower in yeast fitness: 0.787 for the first, at most 0.5 for the second.

Compared with C11U C22G A36G A65U, C11U A42C U47C is higher in yeast fitness: 0.554 for the first, 0.764 for the second.

Compared with C11U A45G, C11U C29U A45C C60G A65C is lower in yeast fitness: 0.96 for the first, at most 0.5 for the second.

C11U C29G A37C A42U and C11U C22U C24U G41A A65C cannot be ordered by yeast fitness: at most 0.5 for the first, at most 0.5 for the second.

First: C11U A43C C62U
Second: C11U C24G U47A
The yeast fitness of the first is higher: 0.692 for the first, 0.565 for the second.

C11U A21C A42G C61U and C11U C30U A43G cannot be ordered by yeast fitness: at most 0.5 for the first, at most 0.5 for the second.

First: C11U C30A U47A
Second: C11U A37C U47C G68C
The yeast fitness of the first is higher: 0.57 for the first, at most 0.5 for the second.

C11U A20U C22A and C11U A21C C22A C66A cannot be ordered by yeast fitness: at most 0.5 for the first, at most 0.5 for the second.

Going from C11U A36G G41A C49U G63A to C11U C33U A69U, the yeast fitness rises from at most 0.5 to 0.605.

Going from C11U C29U G38A G48C C62G to C11U A65G A70U, the yeast fitness rises from at most 0.5 to 0.606.

C11U A40C A43U U53A and C11U A36C U64A A70C cannot be ordered by yeast fitness: at most 0.5 for the first, at most 0.5 for the second.

Compared with C11U C22A C24G A36G G39C C55U C66U, C11U C31G C46G is higher in yeast fitness: at most 0.5 for the first, 0.673 for the second.

Going from C11U C31G C46A to C11U C29G C31U, the yeast fitness falls from 0.629 to 0.531.

C11U A21G C29U C55G and C11U A42G U59C C61U cannot be ordered by yeast fitness: at most 0.5 for the first, at most 0.5 for the second.

Compared with C11U A45G U59A, C11U A37C A45C is higher in yeast fitness: 0.526 for the first, 0.576 for the second.

Compared with C11U C49U C61A, C11U C22U C55U is higher in yeast fitness: 0.555 for the first, 0.681 for the second.

First: C11U A21U A42G C60A
Second: C11U A21G C24A G52A C60A A69G
The yeast fitness of the first is lower: at most 0.5 for the first, 0.523 for the second.

First: C11U A37C U47C
Second: C11U C27A C29A A37U A45U
The yeast fitness of the first is higher: 0.706 for the first, 0.54 for the second.

Going from C11U C46A A65U to C11U A37U C60U, the yeast fitness falls from 0.682 to 0.539.

First: C11U C31G A57U
Second: C11U A21U C34G G56A
The yeast fitness of the first is higher: 0.533 for the first, at most 0.5 for the second.

Going from C11U C30G G58A to C11U A36G U53C, the yeast fitness rises from at most 0.5 to 0.538.

Compared with C11U C27G A42C G68A, C11U C31A is higher in yeast fitness: at most 0.5 for the first, 0.725 for the second.

Compared with C11U C31U, C11U C31G C49G is lower in yeast fitness: 0.804 for the first, 0.696 for the second.

Going from C11U A20U G39A A65C to C11U C22G A65G, the yeast fitness rises from 0.533 to 0.731.

Compared with C11U A43U C46G, C11U C30G A40G G50C G51C is lower in yeast fitness: 0.723 for the first, at most 0.5 for the second.

Going from C11U C22G A37C A42G G44A to C11U A21C C22G, the yeast fitness rises from at most 0.5 to 0.657.

First: C11U A21U C66U
Second: C11U C24G
The yeast fitness of the first is higher: 0.816 for the first, 0.614 for the second.

C11U A20U G39A G41C C46A G68A and C11U C55A G56C G67C cannot be ordered by yeast fitness: at most 0.5 for the first, at most 0.5 for the second.

C11U A57C G63A and C11U C33G C61U cannot be ordered by yeast fitness: at most 0.5 for the first, at most 0.5 for the second.

C11U C22G C29G G41A U54A U64G and C11U C22G A42G U59C cannot be ordered by yeast fitness: at most 0.5 for the first, at most 0.5 for the second.

C11U A36C C61U and C11U C29U C60G A70G cannot be ordered by yeast fitness: at most 0.5 for the first, at most 0.5 for the second.

Compared with C11U A45U U53C, C11U C33G C46A C61A is lower in yeast fitness: 0.66 for the first, at most 0.5 for the second.

C11U A21C A42C G44A U54A C62U and C11U C24A A70U cannot be ordered by yeast fitness: at most 0.5 for the first, at most 0.5 for the second.

Compared with C11U C24G A70U, C11U C24U C30U A57C G63C is lower in yeast fitness: 0.557 for the first, at most 0.5 for the second.

C11U C46U G52C U59C C66U and C11U C24U G44C C49A cannot be ordered by yeast fitness: at most 0.5 for the first, at most 0.5 for the second.

C11U A45U U54G and C11U A20U C24U G38A C49A A70U cannot be ordered by yeast fitness: at most 0.5 for the first, at most 0.5 for the second.

C11U C31G C34G A43U A69C and C11U C24G G50U G63C G67A cannot be ordered by yeast fitness: at most 0.5 for the first, at most 0.5 for the second.

Compared with C11U C30A U47A C62A, C11U A65U A69C is lower in yeast fitness: 0.591 for the first, 0.588 for the second.

C11U A21U U35A A36U and C11U C29G C55G A57G cannot be ordered by yeast fitness: at most 0.5 for the first, at most 0.5 for the second.

First: C11U C34G A45C G51A A65U
Second: C11U A40G A65C
The yeast fitness of the first is lower: at most 0.5 for the first, 0.594 for the second.

C11U C31U U59A and C11U C24U G44C C49A A69C cannot be ordered by yeast fitness: at most 0.5 for the first, at most 0.5 for the second.

C11U A20U C24U C29A C49U A70G and C11U C24A C34U A37U G39C A40U G52A C55G cannot be ordered by yeast fitness: at most 0.5 for the first, at most 0.5 for the second.

First: C11U C30U G38C A65G
Second: C11U C27U C31U A36C G44C A45G G56C A70U
The yeast fitness of the first is higher: 0.506 for the first, at most 0.5 for the second.

C11U A45C C62G A65C and C11U A43U A45C G67C cannot be ordered by yeast fitness: at most 0.5 for the first, at most 0.5 for the second.

Compared with C11U C27G G48C C49G, C11U A43C G56A is higher in yeast fitness: at most 0.5 for the first, 0.692 for the second.

Going from C11U A40U C46U C60G to C11U C27A G52A, the yeast fitness falls from 0.589 to at most 0.5.

Compared with C11U C22G A57G, C11U C22G A57U is lower in yeast fitness: 0.586 for the first, at most 0.5 for the second.

C11U C22U C29G C34U G48C A57G and C11U C33G U54A U64A cannot be ordered by yeast fitness: at most 0.5 for the first, at most 0.5 for the second.

C11U C29G A36U C66A and C11U C22G C29G G41A U54A cannot be ordered by yeast fitness: at most 0.5 for the first, at most 0.5 for the second.

C11U A21G C24A G52A and C11U A20G U47G G58A cannot be ordered by yeast fitness: at most 0.5 for the first, at most 0.5 for the second.

For C11U A21C C27G G44A A65U, the yeast fitness was at most 0.5.
